Each structure is given as a SMILES string.

In data set [1] the target is Replicase polyprotein 1ab (Severe acute respiratory syndrome coronavirus 2, UniProt P0DTD1). The data set can be described thus: Inhibition of recombinant SARS-CoV-2 3CLpro using Dacyl-KTSAVLQSGFRKME-Edans as substrate preincubated for 10 mins followed by substrate addition measured for 5 mins by FRET assay.
Data set [2] is described as follows: Half life in ICR mouse at 20 mg/kg, po measured for 24 hrs by LC-MS/MS analysis. Type of data set: ADME, organism-based. To be noted: in vivo. The method in brief:
(§1)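 ICR mice, three per group, randomly assigned, received a single 20 mg/kg oral dose, with a parallel 10 mg/kg IV group for bioavailability. Blood was sampled at 0.25, 0.5, 1, 2, 4, 6, 8 and 24 h. Plasma was protein-precipitated with MeOH plus internal standard and quantified by LC-MS/MS. Parameters came from non-compartmental analysis.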

Data set [3] is described as follows: Cmax in ICR mouse at 20 mg/kg, po measured for 24 hrs by LC-MS/MS analysis. To be noted: in vivo. The class given is ADME, organism-based. The procedure, abridged: as §1
Data set [4] can be described thus: AUC (0 to infinity) in ICR mouse at 20 mg/kg, po measured for 24 hrs by LC-MS/MS analysis. The class given is ADME, organism-based. To be noted: in vivo. The procedure, abridged:
as §1

A short description of data set [5]: Oral bioavailability in ICR mouse at 20 mg/kg measured for 24 hrs by LC-MS/MS analysis. Type of data set: ADME, organism-based. As to conditions: in vivo. The procedure, abridged: as §1
Data set [6] is described as follows: AUC (0 to infinity) in ICR mouse at 10 mg/kg, iv measured for 24 hrs by LC-MS/MS analysis. The class given is ADME, organism-based. To be noted: in vivo. The method in brief:
(§2)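 Male/female unspecified ICR mice, three per group, randomly assigned, given a single intravenous dose of 10 mg/kg. Whole blood was drawn at 0.083, 0.25, 0.5, 1, 2, 4, 8 and 24 h. Plasma (20 μL) was precipitated with MeOH containing internal standard, then analysed by LC-MS/MS. Parameters came from non-compartmental analysis.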

The nature of data set [7]: Half life in ICR mouse at 10 mg/kg, iv measured for 24 hrs by LC-MS/MS analysis. Type of data set: ADME, organism-based. As to conditions: in vivo. The procedure, abridged: as §2
The subject of another data set is Vero C1008. Kind of data set: Cytotoxicity against African green monkey Vero E6 cells incubated for 48 hrs by Luminescent cell viability assay. To be noted: chlorocebus sabaeus, vero c1008, 48 h. Type of data set: toxicity, cell-based. The method in brief:
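Vero E6 cells were seeded at 2.5 × 10³/well and grown 48 h, then exposed to compound at 0.5–200 μM for a further 48 h (n = 3). Viability was read by a luminescent cell-viability reagent after 10 min. Values came from curve fitting.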

Data set [8] is described as follows: AUC (0 to t) in ICR mouse at 20 mg/kg, po measured for 24 hrs by LC-MS/MS analysis. Type of data set: ADME, organism-based. As to conditions: in vivo. The procedure, abridged: as §1
Data set [9] is described as follows: AUC (0 to t) in ICR mouse at 10 mg/kg, iv measured for 24 hrs by LC-MS/MS analysis. As to conditions: in vivo. Type of data set: ADME, organism-based. The method in brief: as §2
Data set [10] can be described thus: Selectivity index, ratio of CC50 for African green monkey Vero E6 cells to EC50 for SARS-CoV-2 WIV04 infected in African green monkey Vero E6 cells. The class given is toxicity. To be noted: read-out: Ratio CC50/EC50.
The subject of another data set is SARS-CoV-2. The data set can be described thus: Antiviral activity against SARS-CoV-2 WIV04 infected in African green monkey Vero E6 cells assessed as reduction in viral replication preincubated cells for 1 hr followed by viral infection for 24 hrs by real-time fluorescence quantitative PCR method. Type of data set: functional, organism-based. To be noted: Severe acute respiratory syndrome coronavirus 2, WIV04, Vero C1008.

Data set [11] deals with Procathepsin L (Homo sapiens) (UniProt P07711). The data set can be described thus: Inhibition of cathepsin L (unknown origin) using Z-FR-AMC at 20 uM as substrate measured for 10 mins by fluorescence based assay relative to control.
The target of data set [12] is Chymotrypsinogen A (Bos taurus) (UniProt P00766). The data set can be described thus: Inhibition of bovine pancreatic alpha-chymotrypsin using N-succinyl-AAPF-AMC as substrate at 20 uM preincubated for 10 mins followed by substrate addition measured for 10 mins by fluorescence based assay relative to control. To be noted: time 20.0 min. The procedure, abridged: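 Chymotrypsin (5 nM final) was preincubated 10 min with 20 μM compound in PBS, pH 7.4. The reaction was started with N-succinyl-AAPF-AMC (10 μM final). Fluorescence (ex 380/em 460 nm) was read every 1 min for 10 min.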

Sequence of Procathepsin L (Homo sapiens) (P07711 114-333 limits assumed): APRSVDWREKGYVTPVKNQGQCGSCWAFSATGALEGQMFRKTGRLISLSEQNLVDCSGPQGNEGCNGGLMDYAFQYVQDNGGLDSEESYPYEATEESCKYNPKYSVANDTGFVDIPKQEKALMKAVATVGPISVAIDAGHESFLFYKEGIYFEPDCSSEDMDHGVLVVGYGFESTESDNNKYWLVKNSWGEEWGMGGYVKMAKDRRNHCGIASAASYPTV

In general, IC50 refers to the concentration that gives 50% inhibition. For the compound `[2H]C([2H])([2H])C(=O)N[C@H](C(=O)N1[C@@H]2CC[C@@H](C2)[C@H]1C(=O)N[C@@H](C[C@@H]1CCNC1=O)C(=O)c1nc2ccccc2s1)C(C)(C)C`, the IC50 in data set [1] came out at 0.527 µM.
By Cmax is commonly meant the maximum level reached in the sampled fluid or tissue. The term AUC denotes the area under the concentration-time curve, a measure of exposure. The CC50 is the concentration that lowers cell viability or growth by half. On to `CC(C)(C)[C@H](NC(=O)C(F)(F)F)C(=O)N1C[C@H]2[C@@H]([C@H]1C(=O)N[C@H](C#N)C[C@@H]1CCNC1=O)C2(C)C` [NIRMATRELVIR], for which the figures for the t1/2 in data set [2] and in [7] were 30.6 min and 25.2 min, respectively. In addition, in [3], the Cmax was found to be 1.819 µg/mL. In addition, the AUC in [4] was 1.029 µg·h/mL; in [6], 2.241 µg·h/mL. In data set [5], this compound showed an F of 22.85%. This compound came in with a CC50 in the data set on Vero C1008 above 500 µM. Also, the AUCt was 1.023 µg·h/mL in data set [8] and 2.24 µg·h/mL in data set [9].
In the case of `CC(C)(C)[C@H](NC(=O)C(F)(F)F)C(=O)N1[C@@H]2CC[C@@H](C2)[C@H]1C(=O)N[C@@H](C[C@@H]1CCNC1=O)C(=O)c1nc2ccccc2s1`, the t1/2 in [2] was determined as 54.6 min; in [7], 28.2 min. In [1], the IC50 is 0.11 µM. The Cmax in data set [3] worked out at 1.597 µg/mL. Moreover, the values for the AUC in [4] and in [6] were 2.161 µg·h/mL and 2.284 µg·h/mL, respectively. The compound also returned a F in [5] of 47.25%. For the same compound, the AUCt worked out at 2.155 µg·h/mL in [8] and 2.281 µg·h/mL in data set [9].
On to `O=C1NCC[C@H]1C[C@H](NC(=O)[C@@H]1[C@H]2CC[C@H](C2)N1C(=O)[C@H](CC1CCCCC1)NS(=O)(=O)C(F)(F)F)C(=O)c1nc2ccccc2s1`, for which the IC50 in data set [1] stood at 5.14 µM.
Take `COc1ccc(C[C@H](NS(=O)(=O)C(F)(F)F)C(=O)N2[C@@H]3CC[C@@H](C3)[C@H]2C(=O)N[C@@H](C[C@@H]2CCNC2=O)C(=O)c2nc3ccccc3s2)cc1`: the IC50 in data set [1] worked out at 5.34 µM.
The same measure, in the same setting: to `CC(C)(C)OC[C@H](NS(=O)(=O)C(F)(F)F)C(=O)N1[C@@H]2CC[C@@H](C2)[C@H]1C(=O)N[C@@H](C[C@@H]1CCNC1=O)C(=O)c1nc2ccccc2s1` belongs 2.74 µM.
As usually defined, the EC50 is the concentration needed to bring the measured effect to its halfway point. With `CC(C)(C)[C@H](NS(=O)(=O)C(F)(F)F)C(=O)N1[C@@H]2CC[C@@H](C2)[C@H]1C(=O)N[C@@H](C[C@@H]1CCNC1=O)C(=O)c1nc2ccccc2s1`, the t1/2 in data set [2] stood at 45.6 min; in data set [7], 44.4 min. Besides, the half-inhibitory concentration (IC50) in [1] stood at 0.868 µM. In addition, the Cmax in data set [3] was determined as 3.342 µg/mL. Moreover, in [10], the selectivity ratio came out at 429. The figures for the AUC in [4] and in data set [6] were 5.153 µg·h/mL and 3.857 µg·h/mL, respectively. In addition, the EC50 in the data set on SARS-CoV-2 was 0.32 µM. The compound further displayed a F in data set [5] of 67.98%. This compound also came in with a CC50 in the data set with Vero C1008 of 137 µM. The results for the AUCt in data set [8] and in [9] were 5.143 µg·h/mL and 3.783 µg·h/mL, respectively.
As to `CN(C)S(=O)(=O)N[C@H](C(=O)N1[C@@H]2CC[C@@H](C2)[C@H]1C(=O)N[C@@H](C[C@@H]1CCNC1=O)C(=O)c1nc2ccccc2s1)C(C)(C)C`, the IC50 in data set [1] worked out at 0.584 µM.
On the same count and under the same terms, then `CC(C)(C)OC(=O)N[C@H](C(=O)N1[C@@H]2CC[C@@H](C2)[C@H]1C(=O)N[C@@H](C[C@@H]1CCNC1=O)C(=O)c1nc2ccccc2s1)C(C)(C)C`, with 5 µM.
One may read the inhibition as the percentage by which the read-out fell short of the control. Regarding `O=C1NCC[C@H]1C[C@H](NC(=O)[C@@H]1[C@H]2CC[C@H](C2)N1C(=O)[C@@H](NS(=O)(=O)C(F)(F)F)C12CC3CC(CC(C3)C1)C2)C(=O)c1nc2ccccc2s1`, the inhibition in data set [11] was 27%; in data set [12], 55.8%. For the same compound, the t1/2 in data set [2] came out at 126 min; in data set [7] it was 82.8 min. Besides, the IC50 in [1] is 1.65 µM. The Cmax in [3] worked out at 9.327 µg/mL. In addition, the selectivity ratio in [10] came out at 300. Besides, the AUC in data set [4] came to 33.207 µg·h/mL; in [6] it was 34.308 µg·h/mL. In the data set on SARS-CoV-2, the half-maximal effective concentration (EC50) worked out at 0.18 µM. Moreover, in data set [5], the F is listed as 48.1%. The same compound displayed a CC50 in the data set on Vero C1008 of 54 µM. In addition, the AUCt in [8] came to 32.473 µg·h/mL; in [9], 33.78 µg·h/mL.
In the case of `CC(C)(F)C(=O)N[C@H](C(=O)N1[C@@H]2CC[C@@H](C2)[C@H]1C(=O)N[C@@H](C[C@@H]1CCNC1=O)C(=O)c1nc2ccccc2s1)C(C)(C)C`, the IC50 in [1] amounted to 1.27 µM.

Values taken from ChEMBL document CHEMBL5620366, “Design, synthesis and biological evaluation of peptidomimetic benzothiazolyl ketones as 3CLpro inhibitors against SARS-CoV-2” (Eur J Med Chem, 2023).
